Reference: ChEMBL document CHEMBL2203094, “Ramariolides A-D, antimycobacterial butenolides isolated from the mushroom Ramaria cystidiophora” (J Nat Prod, 2012)
≈ marks a conversion by molar mass, not a printed value. Calls of active or inactive are those of the source. The rule behind the calls is not given here.

Legend:
[1] = test system: Mycolicibacterium smegmatis; test: Antimicrobial activity against Mycobacterium smegmatis str. MC2 155 by broth dilution method; type: functional
Summary of the method: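 M. smegmatis mc2155 grown and assayed at 37 °C in NE13 medium. Broth dilution with twofold serial dilutions, top concentration 128 μg/mL, run in triplicate. Resazurin read-out; MIC is the lowest concentration preventing the blue-to-pink change. For MBC, each well was subcultured into fresh medium before resazurin was added, then read the same way.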

[2] = test system: Mycobacterium tuberculosis; test: Antimicrobial activity against Mycobacterium tuberculosis str. Erdman by MTT assay; type: functional
Summary of the method: (§1)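 Strains were grown in Middlebrook 7H9 with 0.2% glycerol and 10% ADC; tyloxapol was omitted in assays. Inoculum of 10^5 cells/mL was exposed to 2-fold serial dilutions at 37 °C in 5% CO2 for 7 d. MTT (2.5 mg/mL) was then added for 24 h, followed by 10% Na lauryl sulfate, and OD570 read after 24 h. IC50 came from a four-parameter log2 dose-response fit, in triplicate.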

Acinetobacter baumannii = test: Antimicrobial activity against Acinetobacter baumannii ATCC 19606; type: functional, organism-based; conditions: ATCC 19606 = CIP 70.34 = JCM 6841
Summary of the method: (§2)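 Disk diffusion spectrum test: agar plates swabbed from 10^6 cells/mL suspensions of each strain; 6 mm paper disks carrying 50 μg compound; inhibition zone sizes read after 16−18 h.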

Escherichia coli = test: Antimicrobial activity against Escherichia coli O157:H7; type: functional, organism-based
Staphylococcus aureus = test: Antimicrobial activity against Staphylococcus aureus RN4220 at 50 ug after 16 to 18 hrs by disk diffusion method; type: functional; conditions: read-out: DIZ
Summary of the method: (§3)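 Disk diffusion: strains grown at 37 °C in NE13 medium. Agar plates swabbed from 10^6 cells/mL suspensions; 6 mm paper disks loaded with 50 μg compound; growth-inhibition zones measured after 16−18 h.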

Salmonella typhimurium = test: Antimicrobial activity against Salmonella typhimurium ATCC 14028; type: functional, organism-based; conditions: Salmonella enterica subsp. enterica serovar Typhimurium; summary of the method: as §2
Pseudomonas aeruginosa = test: Antimicrobial activity against Pseudomonas aeruginosa PAO1; type: functional, organism-based; summary of the method: as §2
Micrococcus luteus = test: Antimicrobial activity against Micrococcus luteus JVC1154 at 50 ug after 16 to 18 hrs by disk diffusion method; type: functional; conditions: read-out: DIZ; summary of the method: as §3
[3] = test system: Mycobacterium tuberculosis; test: Antimicrobial activity against Mycobacterium tuberculosis CDC1551 by MTT assay; type: functional; summary of the method: as §1
[4] = test system: Mycobacterium tuberculosis; test: Antimicrobial activity against Mycobacterium tuberculosis H37Rv by MTT assay; type: functional, organism-based; summary of the method: as §1

Row | Compound | MIC [1] [µg/mL] | IC50 [2] [µg/mL] | MIC [2] [µg/mL] | Activity (Acinetobacter baumannii) | Activity (Escherichia coli) | zone of inhibition at 50 µg/disc (Staphylococcus aureus) [mm] | Activity (Salmonella typhimurium) | Activity (Pseudomonas aeruginosa) | zone of inhibition at 50 µg/disc (Micrococcus luteus) [mm] | IC50 [3] [µg/mL] | MIC [3] [µg/mL] | IC50 [4] [µg/mL] | MIC [4] [µg/mL]
1 | NNC(=O)c1ccncc1 [ISONIAZID] | 8 (≈ 58.3 µM) |  |  |  |  |  |  |  |  |  |  |  | 
2 | CCCCCCCCCC[C@H](O)[C@@H]1O[C@]12C=CC(=O)O2 [RAMARIOLIDE A] | 8 (≈ 28.3 µM) | 53 (≈ 188 µM) | 64 (≈ 227 µM) | inactive | inactive | 15 | inactive | inactive | 18 | 53 (≈ 188 µM) | 64 (≈ 227 µM) | 53 (≈ 188 µM) | 64 (≈ 227 µM)
3 | CN[C@@H]1[C@H](O)[C@H](NC)[C@H]2O[C@@]3(O)C(=O)C[C@@H](C)O[C@H]3O[C@@H]2[C@H]1O [SPECTINOMYCIN] | 32 (≈ 96.3 µM) |  |  |  |  |  |  |  |  |  |  |  | 
